Test results published in the EternaBench riboswitch data.

Tested on: MS2 coat protein
Assay: apparent Kd, MS2 coat protein; higher = weaker binding; RNA-MaP array; tryptophan 2.4 mM where present
Method in brief: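 Apparent Kd: the median of filtered binding-curve fits from single clusters. Designs were transcribed on Illumina sequencing-chip clusters by stalled E. coli RNA polymerase and titrated with SNAP-549-labelled MS2 coat protein from 0.7 or 1.5 nM, doubling to 3 µM, in 100 mM Tris-HCl pH 7.5, 80 mM KCl, 4 mM MgCl2, BSA, DTT, yeast tRNA and Tween-20. Each series ran without and then with constant ligand, and green signal was normalised to red-channel RNA signal and control-cluster median Fmax.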

[1] = designed as: OFF switch for tryptophan, no ligand
[2] = ligand present: tryptophan, designed as: OFF switch for tryptophan
[3] = designed as: ON switch for tryptophan, no ligand
[4] = ligand present: tryptophan, designed as: ON switch for tryptophan

## AUAAUAAUGUCGGCCGCCACUAUAAACAUGAGGAACAUGAGGAUCACCCAUGUAUGAGGAUCACCUAGGACCGGGACUAAUAUUA
[1]
  apparent Kd: 47.6 nM
[2]
  apparent Kd: 43.3 nM

## GGACUCGUCACGGCCGCCACUGCGGUGGUGUGACAUGAGGAUCACCCAUGUUGUCAUGCGGCCCUUAGGACCGGGUGUCGCUUCC
[1]
  apparent Kd: 169 nM
[2]
  apparent Kd: 198 nM

## CGUAUUGGAAACAGUACGAGUGAUCCGGUCCGAGGACCGGUACGGCCGCCACUCGAUAUAAAUAAACAUGAGGAUCACCCAUGUA
[1]
  apparent Kd: 16.2 nM
[2]
  apparent Kd: 25.7 nM

## CCUCAUGAACAUGAGGAUCACCCAUGUACACGAGGACCGGUACGGCCGCCACUCGAAUAACCUAAAUAUAAAUAAUAAUAAUAGG
[1]
  apparent Kd: 15.8 nM
[2]
  apparent Kd: 43 nM

## AGGUACGAAAACGUGGGUGAGUCGUACCAACGAGGACCGGUACGGCCGCCACUCGAAUAAACAUGAGGAUCACCCAUGUAAUAAU
[3]
  apparent Kd: 42.4 nM
[4]
  apparent Kd: 107 nM

## AUAAAUGGGUUAAUUAGUUUUAGGUCCAGUCGAGGACCGGUACGGCCGCCACUCGUCCCAAGUUACAUGAGGAUCACCCAUGUUA
[1]
  apparent Kd: 46.6 nM
[2]
  apparent Kd: 67.5 nM

## GUACACUAGUCGGCCGCCACUGUUACAUGAGGAUCACCCAUGUAGGAUCACCCAUGACAUGAGGAUAGGACCGGGACGCAUGAGG
[1]
  apparent Kd: 45 nM
[2]
  apparent Kd: 41.3 nM

## AUGGUAAGAACAUGAGGAUCACCCAUGUGACGAGGACCGGUACGGCCGCCACUCGUACCUUAGUCGUCGAACAGAGGAUUCAUGU
[3]
  apparent Kd: 89.2 nM
[4]
  apparent Kd: 66 nM

## AAACUUCGCAUAGGAAAACUAUGUGAAGAUCGAGGACCGGUACGGCCGCCACUCGUCCUCAACAUGAGGAUCACCCAUGUAAUAA
[1]
  apparent Kd: 21.1 nM
[2]
  apparent Kd: 30 nM

## CACGAAAGAUCGGCCGCCACUCAUGUUUCUUACAUGAGGAUCACCCAUGUAUUUUCUUUCUUUUAGAGGACCGGGAUCGAGCGUG
[3]
  apparent Kd: 40.8 nM
[4]
  apparent Kd: 18.4 nM

## GGGUGGUAGGCGGCCGCCACUGAUUUUCAUUCCUAGAUGACAUGAGGAUCACCCAUGUUUAUGGGCAGGACCGGGCCUGCUGUGG
[3]
  apparent Kd: 62.7 nM
[4]
  apparent Kd: 55.7 nM

## AAUACAGUGUCGGCCGCCACUGAAACAUGACAUGAGACAUGAGGAUCACCCAUGUACAUAAUAAACAGGACCGGGACCCAUGUAU
[3]
  apparent Kd: 37.9 nM
[4]
  apparent Kd: 15.5 nM

## GGCCAUGGAAACAUGGCGGCGGCAUAAGCGCGAGGACCGGUACGGCCGCCACUCGGGCGACAUGAGGAUCACCCAUGUUCCUCAU
[1]
  apparent Kd: 317 nM
[2]
  apparent Kd: 541 nM

## GGUUGGUCCUCACAUGAGGAUCACCCAUGUCGAGGACCGGUACGGCCGCCACUCGAUUGUACCAGGGCUUAAGAGCCUAUGAGCA
[1]
  apparent Kd: 11.1 nM
[2]
  apparent Kd: 8.44 nM

## AACAUGAGGAUCACCCAUGUCCUCGUGUACCGAGGACCGGUACGGCCGCCACUCGGUUCUCGCGAGGAUGGUCAAAGACUAUCCA
[3]
  apparent Kd: 417 nM
[4]
  apparent Kd: 470 nM

## UCGUGUCUAUUGGUUUAGCUUUAAUCGUUACGAGGACCGGUACGGCCGCCACUCGAUUUAACAUGAGGAUCACCCAUGUACUCUC
[1]
  apparent Kd: 19 nM
[2]
  apparent Kd: 21.2 nM

## AUCAUAAUAGCCUCGUGUAAUUAAAUGGAACGAGGACCGGUACGGCCGCCACUCGAUAUAAACAUGAGGAUCACCCAUGUAAGCA
[1]
  apparent Kd: 65.5 nM
[2]
  apparent Kd: 58.3 nM

## GUGAGCGCCGAACAUCGCUGGUCCUCUAUCCGAGGACCGGUACGGCCGCCACUCGACAUGAGGAUCACCCAUGUUGGCACUGGCG
[1]
  apparent Kd: 9.37 nM
[2]
  apparent Kd: 10.7 nM

## GGAUAGGACACGGCCGCCACUACCUAGGAUACUAGAAACAUUUCCUCACAUGAGGAUCACCCAUGUAGGACCGGGUGUCCUAUCG
[1]
  apparent Kd: 273 nM
[2]
  apparent Kd: 115 nM

## GGGUGGUAGGCGGCCGCCACUGAUUUUUAUUUAUAGAUGACAUGAGGAUCACCCAUGUUUAUAUGCAGGACCGGGCCUGUUGUGG
[3]
  apparent Kd: 15.7 nM
[4]
  apparent Kd: 14.2 nM

## CGAUAUAAGACGGCCGCCACUAUUAAGUAACAAAAUAAACAUGAGGAUCACCCAUGUACAUGGGAUAGGACCGGGUCCAAUAACG
[3]
  apparent Kd: 163 nM
[4]
  apparent Kd: 76.9 nM

## AGAUUCGACACGGCCGCCACUCGUGACAGAUUUCGCAGUGGUCAACAUGAGGAUCACCCAUGUCUGAGGACCGGGUGUUGAGUCU
[1]
  apparent Kd: 33.5 nM
[2]
  apparent Kd: 474 nM

## AUCUUUGACGAUCUGGGAAAACCAGAUCGGCGAGGACCGGUACGGCCGCCACUCGUGUAUAAUAUACAUGAGGAUCACCCAUGUA
[3]
  apparent Kd: 40.4 nM
[4]
  apparent Kd: 29.6 nM

## CGUAGUAUCAGACAUGAGGAUCACCCAUGUCGAGGACCGGUACGGCCGCCACUCGGCAGUUUGCGUCCUCAGGUACUCCAGGUAA
[1]
  apparent Kd: 15.9 nM
[2]
  apparent Kd: 18.8 nM

## UUUAUUAUUGACUCGUUUUGGUAUUAAGAACGAGGACCGGUACGGCCGCCACUCGUGAUAUACAUGAGGAUCACCCAUGUUAGCA
[3]
  apparent Kd: 15.1 nM
[4]
  apparent Kd: 15.5 nM

## UAAUAAGUACCGGUCCUCAGAUCCUCAUGUCGAGGACCGGUACGGCCGCCACUCGAAACAUGAGGAUCACCCAUGUAAUAAUAAU
[1]
  apparent Kd: 39.5 nM
[2]
  apparent Kd: 31.5 nM

## GAGGAAACUCACAUGAGGAUCACCCAUGUACGAGGACCGGUACGGCCGCCACUCGAAACCAUGGGCGGUAGUACGUGGAAGCUUG
[1]
  apparent Kd: 21.8 nM
[2]
  apparent Kd: 95.9 nM

## AAUAAUAGGUGAUCUUGAGUCGUACCGUAACGAGGACCGGUACGGCCGCCACUCGAACAUGAGGAUCACCCAUGUAUGUAUGAUA
[3]
  apparent Kd: 90 nM
[4]
  apparent Kd: 117 nM

## GAGAGAGGAGUGCGGCGUGUUCCGCUCCGUCGAGGACCGGUACGGCCGCCACUCGACAUGAGGAUCACCCAUGUCCUCUCUCGCG
[1]
  apparent Kd: 31.3 nM
[2]
  apparent Kd: 13.8 nM

## UAUAUAUACUCGGCCGCCACUGAGAGAGUCAUGUAAACAUGAGGAUCACCCAUGUAAUAUAUAUACAGGACCGGGAGUAUAUGAA
[1]
  apparent Kd: 15.3 nM
[2]
  apparent Kd: 13.6 nM

## UAUAUAUAUCACUAACUGUUCUUGAGGUCUCGAGGACCGGUACGGCCGCCACUCGUACCGCCUCACAUGAGGAUCACCCAUGUCC
[1]
  apparent Kd: 63 nM
[2]
  apparent Kd: 59.1 nM

## GCUGCAGCUACGGCCGCCACUGUUACGUGAGACAUGAGGAUCACCCAUGUUGAUGUUUUACAGAAUAGGACCGGGUAGUUGUAGU
[1]
  apparent Kd: 9.07 nM
[2]
  apparent Kd: 10.2 nM

## AGUUUAGACACGGCCGCCACUCGUGACAGAUUUCGCAGUGGUCUACAUGAGGAUCACCCAUGUCUGAGGACCGGGUGUUGAGUUU
[1]
  apparent Kd: 144 nM
[2]
  apparent Kd: 433 nM

## CCAUGCAGGUCGGCCGCCACUACACACAUGAGGAUCACCCAUGUAGUUACUGGGUGAAGUGGCAGUAGGACCGGGACCUGCACAU
[3]
  apparent Kd: 311 nM
[4]
  apparent Kd: 729 nM

## AACAUACAGUUUUAGGUGGAUAUAAGGCGGCGAGGACCGGUACGGCCGCCACUCGCGUACAUGAGGAUCACCCAUGUCUGAAGCU
[3]
  apparent Kd: 60.3 nM
[4]
  apparent Kd: 46.5 nM

## GGCUAGGUCUCGGCCGCCACUGCUACAUGAGGAUCACCCAUGUACCUGGGCGGUCGCUCCCUCGGCAGGACCGGGAGACAUUCGU
[1]
  apparent Kd: 9.97 nM
[2]
  apparent Kd: 23 nM

## CAAUAAGUACCGGUCCUCAGAUCCUCAUGACGAGGACCGGUACGGCCGCCACUCGAAACAUGAGGAUCACCCAUGUAAUAAUAAU
[1]
  apparent Kd: 23 nM
[2]
  apparent Kd: 28.4 nM

## AGAGCAUUGACGGCCGCCACUUAUGUCACAUGAGGAUCACCCAUGUGAUGGGUGAUAGCCCGGUUGAGGACCGGGUCAAUGCUCA
[3]
  apparent Kd: 12.7 nM
[4]
  apparent Kd: 17.9 nM

## UCGUUUUAGUCGGCCGCCACUGGUCUCAUGUUCAACAUGAGGAUCACCCAUGUAUCUUAUUUUAACAGGACCGGGACGUAAUAGA
[1]
  apparent Kd: 50.8 nM
[2]
  apparent Kd: 19.8 nM

## AAUAAGAUCCUCAUGUGAGUCGUACCAUAACGAGGACCGGUACGGCCGCCACUCGAACAUGAGGAUCACCCAUGUAGGUACGACA
[3]
  apparent Kd: 118 nM
[4]
  apparent Kd: 176 nM

## AUACAUGAGGAUCACCCAUGUCCUCGUGAUCGAGGACCGGUACGGCCGCCACUCGGUCCUCGCGAGGAGGAGUCAAAGACUCCUA
[3]
  apparent Kd: 178 nM
[4]
  apparent Kd: 128 nM

## UCUGUUUGCUUUGUUUGUUUCUUCUUUGAGCGAGGACCGGUACGGCCGCCACUCGGGUUACAUGAGGAUCACCCAUGUGGUUUCU
[3]
  apparent Kd: 98.9 nM
[4]
  apparent Kd: 57.8 nM

## UGGGUACCGACGGCCGCCACUGAAUAUAGACAUGAGGAUCACCCAUGUAGAGAUCCUAGAAUAAACAGGACCGGGUCUGGUGCUA
[1]
  apparent Kd: 220 nM
[2]
  apparent Kd: 362 nM
